Assay results of several laboratories.
Compare with care: the assays were run in different laboratories.
Target: Tyrosine-protein kinase receptor TYRO3 (TYRO3, Homo sapiens, UniProt Q06418)
Residues used in one study (Q06418 41-890): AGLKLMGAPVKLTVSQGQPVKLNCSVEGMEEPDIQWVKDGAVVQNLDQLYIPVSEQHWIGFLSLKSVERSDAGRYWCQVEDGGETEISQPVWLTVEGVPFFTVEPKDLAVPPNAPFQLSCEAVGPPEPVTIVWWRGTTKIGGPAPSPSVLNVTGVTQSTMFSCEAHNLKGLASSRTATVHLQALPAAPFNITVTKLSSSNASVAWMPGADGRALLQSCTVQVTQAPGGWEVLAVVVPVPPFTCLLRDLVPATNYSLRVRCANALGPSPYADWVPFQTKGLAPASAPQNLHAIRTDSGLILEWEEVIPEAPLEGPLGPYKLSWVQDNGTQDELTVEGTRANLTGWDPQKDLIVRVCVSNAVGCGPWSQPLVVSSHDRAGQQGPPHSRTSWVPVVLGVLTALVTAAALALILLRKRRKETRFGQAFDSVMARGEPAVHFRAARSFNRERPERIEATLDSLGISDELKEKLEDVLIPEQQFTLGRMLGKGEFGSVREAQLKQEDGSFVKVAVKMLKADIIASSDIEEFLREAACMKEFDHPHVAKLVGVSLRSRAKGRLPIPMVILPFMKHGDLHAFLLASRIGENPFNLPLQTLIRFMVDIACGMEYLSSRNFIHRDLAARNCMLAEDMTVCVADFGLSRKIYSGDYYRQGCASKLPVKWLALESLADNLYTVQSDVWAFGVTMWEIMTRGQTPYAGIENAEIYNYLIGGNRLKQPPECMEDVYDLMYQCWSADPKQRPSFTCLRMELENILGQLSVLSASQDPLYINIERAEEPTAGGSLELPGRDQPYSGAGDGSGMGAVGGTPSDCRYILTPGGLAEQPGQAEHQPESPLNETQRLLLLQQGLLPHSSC

| SMILES | assay | setting | quantity | result |
| --- | --- | --- | --- | --- |
| CCN(CC)c1ccc(C2=NNC(=O)CC2C)cc1[N+](=O)[O-] (centres unmarked) | enzyme activity, inhibitor | 10 µM | remaining activity | 95% |
| O=C1NC(=O)c2cc(Nc3ccc(F)cc3)c(Nc3ccc(F)cc3)cc21 | cell-free assay | 0.5 µM | remaining signal | 94.8% |
| CC(C)(C)c1nc(-c2cccc(NS(=O)(=O)c3c(F)cccc3F)c2F)c(-c2ccnc(N)n2)s1 | enzyme activity, inhibitor, radiometric | 1 µM | remaining activity | 90% |
| COc1cc2nccc(Oc3ccc(NC(=O)c4c5n(n(-c6ccc(F)cc6)c4=O)CCCC5)cc3)c2cc1OC | enzyme activity, inhibitor | 0.1 µM | inhibition | 71% |
| Cc1ccc(Nc2nccc(N(C)c3ccc4c(C)n(C)nc4c3)n2)cc1S(N)(=O)=O | cell-free assay | 10 µM | inhibition | 55% |
| COCCOc1nc(-c2ccc(Cl)nc2)nc2c1CN(C(=O)c1ncn3ccccc13)CC2 | cell-free assay, competition with immobilised ligand | 0.1 µM | remaining binding | 100% |
| COc1cc2ncnc(Nc3ccc(Oc4ccccc4)c(C)c3C)c2cc1OC | enzyme activity, inhibitor | 1 µM | inhibition | 25% |
| Cn1c2c(c3ccc(Cl)c(Cl)c31)C(C#N)C(C)(C)NC2=O (centres unmarked) | thermal stability, DSF | 10 µM | ΔTm | 0.5 °C |
| CCCS(=O)(=O)Nc1ccc(F)c(C(=O)c2c[nH]c3ncc(-c4ccc(Cl)cc4)cc23)c1F | enzyme activity, inhibitor | 1 µM | inhibition | < 10% |
| CCN(CC)CCNC(=O)c1c(C)[nH]c(/C=C2\C(=O)Nc3ccc(F)cc32)c1C | cell-free assay | 10 µM | inhibition | 95% |
| COc1cccc(CNC(=O)c2nc3scc(COCc4ccc(C(=O)O)cc4)c3c(=O)[nH]2)c1 | cell-free assay, competition with immobilised ligand | 1 µM | remaining binding | 100% |
| CC(C)c1ccc(NC(=O)c2cccs2)c(-c2nc3ccccc3[nH]c2=O)c1 | enzyme activity, inhibitor | 1 µM | activity vs control | 103% |
| Cc1cc(NC(=O)c2cccc3cc(-c4cccc5[nH]nc(N)c45)ccc23)ccc1F | enzyme activity, inhibitor | 0.1 µM | activity vs control | 99% |
| CNC(=O)c1cc2c(Oc3ccc(NC(=O)C4(C(=O)Nc5ccc(F)cc5)CC4)cc3)ccnc2cc1OC | enzyme activity, inhibitor, radiometric | 1 µM | inhibition | 100% |
| CCS(=O)(=O)c1cc2cc(C[C@@](O)(CC(C)(C)c3ccc(F)cc3C(N)=O)C(F)(F)F)[nH]c2cn1 | cell-free assay, competition with immobilised ligand | 1 µM | remaining binding | 92% |
| Cn1c2c(c3ccc(Cl)c(Cl)c31)C(C#N)C1(CCN(C(=O)OC(C)(C)C)CC1)NC2=O (racemic) | thermal stability, DSF | 10 µM | ΔTm | 0 °C |
| Cc1ccc(NC(=O)c2ccc(C)c(C(F)(F)F)c2)cc1C#Cc1nn(C2CCC(O)CC2)c2ncnc(N)c12 (centres unmarked) | cell-free assay | 10 µM | remaining signal | 2% |
| Cc1c[nH]c2nccc(Oc3c(F)cc(Nc4cc(Cl)nc(N)n4)cc3F)c12 | cell-free assay, competition with immobilised ligand | 0.1 µM | remaining binding | 100% |
| CN1CCC2(CC1)NC(=O)c1c(c3ccc(Cl)c(Cl)c3n1C)C2C#N (racemic) | thermal stability, DSF | 10 µM | ΔTm | 0.7 °C |
| O=C(O)c1cc(-c2ccc(C3CCNCC3)cc2)c2ccc(-c3ccc(C(F)(F)F)cc3)cc2c1 | cell-free assay, competition with immobilised ligand | 1 µM | remaining binding | 100% |
| O=C1Nc2ccc(Cl)cc2C1=Cc1cc(Cl)c(O)c(Cl)c1 | cell-free assay | 0.5 µM | remaining signal | 94.9% |
| Cc1sc(C(=O)NC2COC2)cc1-n1cc(NC(=O)Nc2c(F)cccc2Cl)cn1 | enzyme activity, inhibitor | 10 µM | remaining activity | 98.8% |
| O=C1CCc2cc(Nc3cc(OC4CCOCC4)c([N+](=O)[O-])cc3Cl)ccc2N1 | cell-free assay, competition with immobilised ligand | 1 µM | remaining binding | 100% |
| CC1CCCN1c1nccc(-c2cnn3ncccc23)n1 (centres unmarked) | binding | 1 µM | remaining binding | 79% |
| Oc1cccc(-c2nc(N3CCOCC3)c3oc4ncccc4c3n2)c1 | cell-free assay | 0.5 µM | remaining signal | 102% |
| CCCOc1ccc([C@@H]2[C@@H](C(=O)O)[C@H](c3ccc4c(c3)OCO4)CN2CC(=O)Nc2c(CC)cccc2CC)cc1 | cell-free assay, competition with immobilised ligand | 1 µM | remaining binding | 94% |
| CN1CC(Oc2cnc(C#N)cc2-c2ccn3nc(NC(=O)C4CC4)cc3c2)C1 | enzyme activity, inhibitor | 1 µM | inhibition | -2% |
| CCC(=O)N[C@H]1CC[C@@H](C(=O)N(C)c2ccc(-c3nc4ccccc4o3)cc2)C1 | cell-free assay, competition with immobilised ligand | 1 µM | remaining binding | 92% |
| Nc1ncnc2occ(-c3ccc(NC(=O)Nc4cc(C(F)(F)F)ccc4F)cc3)c12 | cell-free assay | 20 µM | remaining signal | 2% |
